Calls of active or inactive are those of the source. No cut-off for these calls is given here.
Tests used:
VCaP [1] = test: Antitumor activity against human VCaP cells xenografted in CB17:SCID mouse assessed as tumor growth inhibition at 40 mg/kg, po treated for 37 days relative to control; format: functional; conditions: 888 h, time 37 day, read-out: TGI
VCaP [2] = test: Growth inhibition of human VCaP cells assessed as cell viability by WST-8 assay; format: functional, cell-based
[3] = target: Protein cereblon/Androgen receptor (Homo sapiens, UniProt P10275+Q96SW2); test: Protac activity at CRBN/AR in human VCaP cells assessed as AR degradation after 24 hrs by Western blot analysis; format: cell-based
Protein cereblon/Androgen receptor (Homo sapiens, UniProt P10275+Q96SW2), sequence (P10275 whole entry): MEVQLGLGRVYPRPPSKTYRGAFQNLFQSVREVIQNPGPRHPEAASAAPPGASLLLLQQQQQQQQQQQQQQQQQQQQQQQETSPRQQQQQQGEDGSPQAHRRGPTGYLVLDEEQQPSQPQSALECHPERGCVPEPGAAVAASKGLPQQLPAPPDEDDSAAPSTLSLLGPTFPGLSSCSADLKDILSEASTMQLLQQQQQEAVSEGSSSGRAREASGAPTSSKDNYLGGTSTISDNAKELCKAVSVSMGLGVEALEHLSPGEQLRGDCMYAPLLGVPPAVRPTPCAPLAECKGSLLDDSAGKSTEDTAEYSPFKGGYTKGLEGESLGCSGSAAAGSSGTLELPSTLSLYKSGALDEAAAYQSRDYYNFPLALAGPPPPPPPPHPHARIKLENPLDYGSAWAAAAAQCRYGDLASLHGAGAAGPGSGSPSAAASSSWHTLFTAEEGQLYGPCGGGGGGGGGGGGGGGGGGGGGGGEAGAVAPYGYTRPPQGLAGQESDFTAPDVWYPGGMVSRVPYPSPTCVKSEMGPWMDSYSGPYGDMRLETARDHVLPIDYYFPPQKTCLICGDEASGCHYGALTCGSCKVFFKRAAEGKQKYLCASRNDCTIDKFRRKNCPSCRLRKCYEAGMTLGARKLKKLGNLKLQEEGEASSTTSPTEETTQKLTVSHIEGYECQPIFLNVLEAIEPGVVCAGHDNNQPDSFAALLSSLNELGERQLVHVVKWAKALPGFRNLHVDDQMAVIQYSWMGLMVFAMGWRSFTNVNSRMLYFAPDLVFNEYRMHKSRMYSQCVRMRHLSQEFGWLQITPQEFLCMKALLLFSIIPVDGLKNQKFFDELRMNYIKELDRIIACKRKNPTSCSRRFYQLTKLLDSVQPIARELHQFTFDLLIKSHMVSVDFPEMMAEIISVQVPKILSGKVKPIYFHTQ
Protein cereblon/Androgen receptor (Homo sapiens, UniProt P10275+Q96SW2), sequence (Q96SW2 whole entry): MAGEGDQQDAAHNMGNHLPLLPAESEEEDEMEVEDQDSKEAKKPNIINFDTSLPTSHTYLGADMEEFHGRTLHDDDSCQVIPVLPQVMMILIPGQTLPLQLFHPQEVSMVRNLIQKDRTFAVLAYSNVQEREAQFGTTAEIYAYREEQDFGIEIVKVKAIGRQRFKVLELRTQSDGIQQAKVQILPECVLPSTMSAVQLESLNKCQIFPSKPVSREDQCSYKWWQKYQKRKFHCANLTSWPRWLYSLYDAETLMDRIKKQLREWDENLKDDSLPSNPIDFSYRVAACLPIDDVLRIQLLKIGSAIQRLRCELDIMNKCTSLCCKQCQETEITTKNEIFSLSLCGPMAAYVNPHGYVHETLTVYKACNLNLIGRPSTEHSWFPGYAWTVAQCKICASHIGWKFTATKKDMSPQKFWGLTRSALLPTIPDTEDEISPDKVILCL

[4] = Oral bioavailability in SCID mouse at 3 mg/kg by LC-MS/MS analysis; format: ADME, organism-based; conditions: in vivo
LNCaP = test: Growth inhibition of human LNCaP cells carrying AR T878A mutant assessed as cell viability by WST-8 assay; format: functional, cell-based
[5] = target: Protein cereblon/Androgen receptor (Homo sapiens, UniProt P10275+Q96SW2, T878A); conditions: lncap
Protein cereblon/Androgen receptor (Homo sapiens, UniProt P10275+Q96SW2, T878A), sequence (P10275 whole entry T878A, stated change not applied): as the sequence (P10275 whole entry) above, with T878A counted along it
Protein cereblon/Androgen receptor (Homo sapiens, UniProt P10275+Q96SW2, T878A), sequence (Q96SW2 whole entry, stated change not applied): as the sequence (Q96SW2 whole entry) above

[6] = Drug distribution in plasma of CB17:SCID mouse xenografted with human VCaP cells at 20 mg/kg, po measured at 6 hrs by LCMS analysis; format: ADME, organism-based
Procedure, shortened: (§1)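 Tumor-bearing male CB17 SCID mice (VCaP xenografts) given one 20 mg/kg oral dose in 100% PEG200, three mice per time point; plasma, tumor, liver, kidney, prostate and heart taken at 1, 6 and 24 h; tissues homogenised in water/acetonitrile, protein precipitated with cold acetonitrile, drug quantified by LC–MS/MS; ratios are tissue over plasma level.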

[7] = Drug distribution in prostate gland of CB17:SCID mouse xenografted with human VCaP cells at 20 mg/kg, po measured at 24 hrs by LCMS analysis; format: ADME, organism-based; conditions: read-out: Drug uptake; procedure, shortened: as §1
VCaP [8] = test: Antitumor activity against human VCaP cells xenografted in CB17:SCID mouse assessed as reduction in AR protein level in tumor at 20 mg/kg, po measured for 6 to 24 hrs by Western blot analysis; format: functional, organism-based; conditions: time 6-24 hrs
Procedure, shortened: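 VCaP xenografts in male CB17 SCID mice grown to about 200 mm3; single oral gavage dose of 20 mg/kg in 100% PEG200; tumors collected at 6 and 24 h, RIPA lysates blotted for AR with GAPDH as loading control, band intensity normalised to loading control.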

[9] = Drug distribution in tumor of CB17:SCID mouse xenografted with human VCaP cells at 20 mg/kg, po measured at 6 hrs by LCMS analysis; format: ADME, organism-based, Neoplasm; conditions: read-out: Drug uptake; procedure, shortened: as §1
[10] = Drug distribution in prostate gland of CB17:SCID mouse xenografted with human VCaP cells at 20 mg/kg, po measured at 6 hrs by LCMS analysis; format: ADME, organism-based; conditions: read-out: Drug uptake; procedure, shortened: as §1
[11] = Drug distribution in plasma of CB17:SCID mouse xenografted with human VCaP cells at 20 mg/kg, po measured at 24 hrs by LCMS analysis; format: ADME, organism-based; procedure, shortened: as §1
[12] = Drug distribution in tumor of CB17:SCID mouse xenografted with human VCaP cells at 20 mg/kg, po measured at 24 hrs by LCMS analysis; format: ADME, organism-based, Neoplasm; conditions: read-out: Drug uptake; procedure, shortened: as §1

CNC(=O)c1ccc(N2C(=S)N(c3ccc(C#N)c(C(F)(F)F)c3)C(=O)C2(C)C)cc1F [ENZALUTAMIDE]
inhibition in vivo at 40 mg/kg (VCaP [1]): 45%

N#Cc1ccc(O[C@H]2CC[C@H](NC(=O)c3ccc(N4CCC(N5CCN(c6ccc7c(c6)C(=O)N(C6CCC(=O)NC6=O)C7=O)CC5)CC4)cc3)C2)cc1Cl (some centres not stated)
IC50 (VCaP [2]): > 1000 nM

N#Cc1ccc(O[C@H]2CC[C@H](NC(=O)c3ccc(NCCCCCNc4ccc5c(c4)C(=O)N(C4CCC(=O)NC4=O)C5=O)cc3)CC2)cc1Cl (some centres not stated)
DC50 [3]: 0.2 nM

N#Cc1ccc(O[C@H]2CC[C@H](NC(=O)c3ccc(NCCCCCCCCNc4ccc5c(c4)C(=O)N(C4CCC(=O)NC4=O)C5=O)cc3)CC2)cc1Cl (some centres not stated)
DC50 [3]: 1.5 nM

N#Cc1ccc(O[C@H]2CC[C@H](NC(=O)c3ccc(NCCCCCCCNc4ccc5c(c4)C(=O)N(C4CCC(=O)NC4=O)C5=O)cc3)CC2)cc1Cl (some centres not stated)
DC50 [3]: 0.7 nM

N#Cc1ccc(O[C@H]2CC[C@H](NC(=O)c3ccc(N4CCN(C5CCN(c6ccc7c(c6)C(=O)N(C6CCC(=O)NC6=O)C7=O)CC5)CC4)cc3)CC2)cc1Cl (some centres not stated)
DC50 [3]: 0.3 nM

CN1CCN(c2ccc(C(=O)N[C@H]3CC[C@H](N(C)c4ccc(C#N)c(Cl)c4)CC3)cc2)CC1
IC50 (VCaP [2]): 61 nM

N#Cc1ccc(O[C@H]2CC[C@H](NC(=O)c3ccc(N4CCN(C5CN(c6ccc7c(c6)C(=O)N(C6CCC(=O)NC6=O)C7=O)C5)CC4)cc3)CC2)cc1Cl (some centres not stated)
DC50 [3]: 0.1 nM

CC(O)(CS(=O)(=O)c1ccc(N2CCN(C3CCN(c4ccc5c(c4)C(=O)N(C4CCC(=O)NC4=O)C5=O)CC3)CC2)cc1)C(=O)Nc1ccc(C#N)c(C(F)(F)F)c1 (configuration not stated)
IC50 (VCaP [2]): > 1000 nM

CN(c1ccc(C#N)c(Cl)c1)[C@H]1CC[C@H](NC(=O)c2ccc(N3CCC(CN4CCN(c5ccc6c(c5)C(=O)N(C5CCC(=O)NC5=O)C6=O)CC4)CC3)cc2)CC1 (some centres not stated)
F [4]: 35%

N#Cc1ccc(O[C@H]2CC[C@H](NC(=O)c3ccc(N4CCN(CC5CCN(c6ccc7c(c6)C(=O)N(C6CCC(=O)NC6=O)C7=O)CC5)CC4)cc3)CC2)cc1Cl (some centres not stated)
IC50 (VCaP [2]): 2.7 nM

CN(c1ccc(C#N)c(Cl)c1)[C@H]1CC[C@H](NC(=O)c2ccc(N3CC(CN4CCN(c5ccc6c(c5)C(=O)N(C5CCC(=O)NC5=O)C6=O)CC4)C3)cc2)CC1 (some centres not stated)
F [4]: 34% | IC50 (VCaP [2]): 4.3 nM | IC50 (LNCaP): 11.6 nM | DC50 [5]: 1.9 nM

CN(c1ccc(C#N)c(Cl)c1)[C@H]1CC[C@H](NC(=O)c2ccc(N3CC(N4CCN(c5ccc6c(c5)C(=O)N(C5CCC(=O)NC5=O)C6=O)CC4)C3)cc2)CC1 (some centres not stated)
F [4]: 67% | concentration at 6 h [6]: 181 ng/mL | concentration at 24 h [7]: 123 ng/g | inhibition (VCaP [8]): Active | IC50 (VCaP [2]): 5.1 nM | IC50 (LNCaP): 21.7 nM | concentration at 6 h [9]: 129 ng/g | concentration at 6 h [10]: 108 ng/g | DC50 [5]: 1.3 nM | concentration at 24 h [11]: 106 ng/mL | concentration at 24 h [12]: 116 ng/g

N#Cc1ccc(N[C@H]2CC[C@H](NC(=O)c3ccc(N4CCC(N5CCN(c6ccc7c(c6)C(=O)N(C6CCC(=O)NC6=O)C7=O)CC5)CC4)cc3)CC2)cc1Cl (some centres not stated)
IC50 (VCaP [2]): 16.6 nM
